This experiment deals with T1, E-selectin (Homo sapiens, UniProt P16581).
T1 sequence (P16581 whole entry): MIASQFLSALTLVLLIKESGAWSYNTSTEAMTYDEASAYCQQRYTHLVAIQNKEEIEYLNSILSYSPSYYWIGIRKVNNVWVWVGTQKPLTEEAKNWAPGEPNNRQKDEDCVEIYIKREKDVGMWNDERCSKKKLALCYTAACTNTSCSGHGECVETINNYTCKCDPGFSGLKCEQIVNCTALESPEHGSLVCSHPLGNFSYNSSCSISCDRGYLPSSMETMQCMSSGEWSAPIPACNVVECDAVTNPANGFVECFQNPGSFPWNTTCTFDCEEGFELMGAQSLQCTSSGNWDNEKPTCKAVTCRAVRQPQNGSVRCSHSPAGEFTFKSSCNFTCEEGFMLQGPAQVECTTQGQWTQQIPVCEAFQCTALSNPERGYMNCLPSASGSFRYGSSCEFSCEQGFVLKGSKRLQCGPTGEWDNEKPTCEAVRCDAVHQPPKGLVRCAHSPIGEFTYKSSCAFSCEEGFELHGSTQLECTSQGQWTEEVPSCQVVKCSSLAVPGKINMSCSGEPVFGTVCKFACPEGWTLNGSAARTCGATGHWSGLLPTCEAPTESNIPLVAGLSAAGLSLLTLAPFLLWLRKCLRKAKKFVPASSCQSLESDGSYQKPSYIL
The experiment is described as follows: Inhibition of MM6 cell adhesion to recombinant E-selectin by flow chamber assay. The method, boiled down:
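Wells coated overnight at 4 °C with recombinant soluble E-selectin (5 µg/mL in PBS with Ca2+/Mg2+). Background wells had no selectin. Compound in RPMI with 1% FCS and DMSO applied for 60 min, then washed. MM6 cells (1 × 10^6/mL, RPMI + 1% FCS) perfused at 1 dyn/cm2 shear for 4 min. Cells adhering ≥30 s were counted in four random fields in the first minute by phase-contrast video microscopy. Experiments run two or three times; IC50 by curve fitting.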

As a reminder, the IC50 is the concentration that inhibits the measured activity by half. As to `CCCCCCCCCCOc1cc(OCCCCCCCCCC)cc(OCCCCCCON=C(c2ccc(C(=O)O)cc2)c2ccc(C(=O)O)cc2)c1`, the IC50 was determined as 20 µM.

As for `CCCCCCCCCCOc1cc(OCCCCCCCCCC)cc(OCCCCCCN(c2ccc(C(=O)O)cc2)c2ccc(C(=O)O)cc2)c1`, the IC50 is 28 µM.

For the origin of these results see BindingDB's records for doi:10.1021/jm060468y (Johannes Gutenberg University, 2006).
